Reference: ChEMBL document CHEMBL3046951, “Volatile constituents from the leaves of Callicarpa japonica Thunb. and their antibacterial activities” (2004)

Legend:
Type in all cases: functional
[1] = system: Listeria monocytogenes; experiment: Antimicrobial activity against Listeria monocytogenes ATCC 19111 assessed as growth inhibition rate at 107.52 mg/l after 72 hr by spectrophotometry; conditions: ATCC 19111, 72 h, read-out: GI
Method in brief: (§1)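 L. monocytogenes was grown at 30 °C in tryptic soy broth, subcultured for 18 h, and exposed to pure volatile compounds (>95% purity). Growth was followed by Bioscreen C optical density every 24 h for 72 h against a 10% Tween 80 control.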

[2] = system: Salmonella typhimurium; experiment: Antimicrobial activity against Salmonella enterica subsp. enterica serovar Typhimurium ATCC 14028 assessed as growth inhibition rate at 247 mg/l after 72 hr by spectrophotometry; conditions: ATCC 14028, 72 h, read-out: GI
Method in brief: (§2)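 Salmonella Typhimurium ATCC 14028 grown in nutrient broth at 30 °C, precultured 24 h, then subcultured 1:100 for 18 h before testing. Single volatile compounds (>95% pure) were added. OD was read every 24 h over 72 h in a Bioscreen C, with 10% Tween 80 as the comparison control.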

[3] = system: Staphylococcus aureus; experiment: Antimicrobial activity against Staphylococcus aureus ATCC 25923 assessed as growth inhibition rate at 43 mg/l after 72 hr by spectrophotometry; conditions: ATCC 25923, 72 h, read-out: GI
[4] = system: Listeria monocytogenes; experiment: Antimicrobial activity against Listeria monocytogenes ATCC 19111 assessed as growth inhibition rate at 215.04 mg/l after 72 hr by spectrophotometry; conditions: ATCC 19111, 72 h, read-out: GI; method in brief: as §1
[5] = system: Vibrio parahaemolyticus; experiment: Antimicrobial activity against Vibrio parahaemolyticus ATCC 33844 assessed as growth inhibition rate at 61.12 mg/l after 72 hr by spectrophotometry; conditions: ATCC 33844, 72 h, read-out: GI
[6] = system: Bacillus cereus; experiment: Antimicrobial activity against Bacillus cereus ATCC 11778 assessed as growth inhibition rate at 107.52 mg/l after 72 hr by spectrophotometry; conditions: ATCC 11778, 72 h, read-out: GI
Method in brief: (§3)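 Pure volatile compounds (purity >95%; one at 90%) were tested against B. cereus ATCC 11778. The strain was grown at 30 °C in nutrient broth for 24 h, then subcultured for 18 h. Optical density was read in a Bioscreen C every 24 h for 72 h, with 10% Tween 80 as the control.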

[7] = system: Salmonella typhimurium; experiment: Antimicrobial activity against Salmonella enterica subsp. enterica serovar Typhimurium ATCC 14028 assessed as growth inhibition rate at 61.12 mg/l after 72 hr by spectrophotometry; conditions: ATCC 14028, 72 h, read-out: GI
[8] = system: Staphylococcus aureus; experiment: Antimicrobial activity against Staphylococcus aureus ATCC 25923 assessed as growth inhibition rate at 107.52 mg/l after 72 hr by spectrophotometry; conditions: ATCC 25923, 72 h, read-out: GI
[9] = system: Escherichia coli; experiment: Antimicrobial activity against Escherichia coli O157:H7 ATCC 43894 assessed as growth inhibition rate at 21.52 mg/l after 72 hr by spectrophotometry; conditions: O157:H7 ATCC 43894, 72 h, read-out: GI
[10] = system: Staphylococcus aureus; experiment: Antimicrobial activity against Staphylococcus aureus ATCC 25923 assessed as growth inhibition rate at 21.52 mg/l after 72 hr by spectrophotometry; conditions: ATCC 25923, 72 h, read-out: GI
[11] = system: Vibrio parahaemolyticus; experiment: Antimicrobial activity against Vibrio parahaemolyticus ATCC 33844 assessed as growth inhibition rate at 215.04 mg/l after 72 hr by spectrophotometry; conditions: ATCC 33844, 72 h, read-out: GI
[12] = system: Listeria monocytogenes; experiment: Antimicrobial activity against Listeria monocytogenes ATCC 19111 assessed as growth inhibition rate at 247 mg/l after 72 hr by spectrophotometry; conditions: ATCC 19111, 72 h, read-out: GI; method in brief: as §1
[13] = system: Vibrio parahaemolyticus; experiment: Antimicrobial activity against Vibrio parahaemolyticus ATCC 33844 assessed as growth inhibition rate at 6.12 mg/l after 72 hr by spectrophotometry; conditions: ATCC 33844, 72 h, read-out: GI
[14] = system: Escherichia coli; experiment: Antimicrobial activity against Escherichia coli O157:H7 ATCC 43894 assessed as growth inhibition rate at 247 mg/l after 72 hr by spectrophotometry; conditions: O157:H7 ATCC 43894, 72 h, read-out: GI
[15] = system: Staphylococcus aureus; experiment: Antimicrobial activity against Staphylococcus aureus ATCC 25923 assessed as growth inhibition rate at 215.04 mg/l after 72 hr by spectrophotometry; conditions: ATCC 25923, 72 h, read-out: GI
[16] = system: Staphylococcus aureus; experiment: Antimicrobial activity against Staphylococcus aureus ATCC 25923 assessed as growth inhibition rate at 61.12 mg/l after 72 hr by spectrophotometry; conditions: ATCC 25923, 72 h, read-out: GI
[17] = system: Vibrio parahaemolyticus; experiment: Antimicrobial activity against Vibrio parahaemolyticus ATCC 33844 assessed as growth inhibition rate at 21.52 mg/l after 72 hr by spectrophotometry; conditions: ATCC 33844, 72 h, read-out: GI
[18] = system: Vibrio parahaemolyticus; experiment: Antimicrobial activity against Vibrio parahaemolyticus ATCC 33844 assessed as growth inhibition rate at 43 mg/l after 72 hr by spectrophotometry; conditions: ATCC 33844, 72 h, read-out: GI
[19] = system: Listeria monocytogenes; experiment: Antimicrobial activity against Listeria monocytogenes ATCC 19111 assessed as growth inhibition rate at 21.52 mg/l after 72 hr by spectrophotometry; conditions: ATCC 19111, 72 h, read-out: GI; method in brief: as §1
[20] = system: Escherichia coli; experiment: Antimicrobial activity against Escherichia coli O157:H7 ATCC 43894 assessed as growth inhibition rate at 43 mg/l after 72 hr by spectrophotometry; conditions: O157:H7 ATCC 43894, 72 h, read-out: GI
[21] = system: Escherichia coli; experiment: Antimicrobial activity against Escherichia coli O157:H7 ATCC 43894 assessed as growth inhibition rate at 6.12 mg/l after 72 hr by spectrophotometry; conditions: O157:H7 ATCC 43894, 72 h, read-out: GI
[22] = system: Staphylococcus aureus; experiment: Antimicrobial activity against Staphylococcus aureus ATCC 25923 assessed as growth inhibition rate at 6.12 mg/l after 72 hr by spectrophotometry; conditions: ATCC 25923, 72 h, read-out: GI
[23] = system: Salmonella typhimurium; experiment: Antimicrobial activity against Salmonella enterica subsp. enterica serovar Typhimurium ATCC 14028 assessed as growth inhibition rate at 107.52 mg/l after 72 hr by spectrophotometry; conditions: ATCC 14028, 72 h, read-out: GI; method in brief: as §2
[24] = system: Escherichia coli; experiment: Antimicrobial activity against Escherichia coli O157:H7 ATCC 43894 assessed as growth inhibition rate at 107.52 mg/l after 72 hr by spectrophotometry; conditions: O157:H7 ATCC 43894, 72 h, read-out: GI
[25] = system: Listeria monocytogenes; experiment: Antimicrobial activity against Listeria monocytogenes ATCC 19111 assessed as growth inhibition rate at 61.12 mg/l after 72 hr by spectrophotometry; conditions: ATCC 19111, 72 h, read-out: GI; method in brief: as §1
[26] = system: Salmonella typhimurium; experiment: Antimicrobial activity against Salmonella enterica subsp. enterica serovar Typhimurium ATCC 14028 assessed as growth inhibition rate at 43 mg/l after 72 hr by spectrophotometry; conditions: ATCC 14028, 72 h, read-out: GI; method in brief: as §2
[27] = system: Escherichia coli; experiment: Antimicrobial activity against Escherichia coli O157:H7 ATCC 43894 assessed as growth inhibition rate at 215.04 mg/l after 72 hr by spectrophotometry; conditions: O157:H7 ATCC 43894, 72 h, read-out: GI
[28] = system: Listeria monocytogenes; experiment: Antimicrobial activity against Listeria monocytogenes ATCC 19111 assessed as growth inhibition rate at 43 mg/l after 72 hr by spectrophotometry; conditions: ATCC 19111, 72 h, read-out: GI; method in brief: as §1
[29] = system: Bacillus cereus; experiment: Antimicrobial activity against Bacillus cereus ATCC 11778 assessed as growth inhibition rate at 21.52 mg/l after 72 hr by spectrophotometry; conditions: ATCC 11778, 72 h, read-out: GI; method in brief: as §3
[30] = system: Salmonella typhimurium; experiment: Antimicrobial activity against Salmonella enterica subsp. enterica serovar Typhimurium ATCC 14028 assessed as growth inhibition rate at 21.52 mg/l after 72 hr by spectrophotometry; conditions: ATCC 14028, 72 h, read-out: GI; method in brief: as §2
[31] = system: Salmonella typhimurium; experiment: Antimicrobial activity against Salmonella enterica subsp. enterica serovar Typhimurium ATCC 14028 assessed as growth inhibition rate at 6.12 mg/l after 72 hr by spectrophotometry; conditions: ATCC 14028, 72 h, read-out: GI
[32] = system: Bacillus cereus; experiment: Antimicrobial activity against Bacillus cereus ATCC 11778 assessed as growth inhibition rate at 61.12 mg/l after 72 hr by spectrophotometry; conditions: ATCC 11778, 72 h, read-out: GI; method in brief: as §3
[33] = system: Vibrio parahaemolyticus; experiment: Antimicrobial activity against Vibrio parahaemolyticus ATCC 33844 assessed as growth inhibition rate at 107.52 mg/l after 72 hr by spectrophotometry; conditions: ATCC 33844, 72 h, read-out: GI

Compound `CCC/C=C/C=O` has an inhibition of growth at 107.52 µg/mL [1] of 99.4%, an inhibition of growth at 247 µg/mL [2] of 98.7% and an inhibition of growth at 43 µg/mL [3] of 44.3%. For the same compound, the inhibition of growth at 215.04 µg/mL [4] was 99.8%, the inhibition of growth at 61.12 µg/mL [5] was 99.8% and the inhibition of growth at 107.52 µg/mL [6] was 100%. It also gave an inhibition of growth at 61.12 µg/mL [7] of 98.5%, an inhibition of growth at 107.52 µg/mL [8] of 96.7% and an inhibition of growth at 21.52 µg/mL [9] of 8.2%. For the same compound, the inhibition of growth at 21.52 µg/mL [10] was 28.7%, the inhibition of growth at 215.04 µg/mL [11] was 99.8% and the inhibition of growth at 247 µg/mL [12] was 99.7%. For the same compound, the inhibition of growth at 6.12 µg/mL [13] was 84.7%, the inhibition of growth at 247 µg/mL [14] was 99.9% and the inhibition of growth at 215.04 µg/mL [15] was 100%. For the same compound, the inhibition of growth at 61.12 µg/mL [16] was 72.6%, the inhibition of growth at 21.52 µg/mL [17] was 99.6% and the inhibition of growth at 43 µg/mL [18] was 100%. For the same compound, the inhibition of growth at 21.52 µg/mL [19] was 32%, the inhibition of growth at 43 µg/mL [20] was 25.5% and the inhibition of growth at 6.12 µg/mL [21] was 7.3%. It also gave an inhibition of growth at 6.12 µg/mL [22] of 29.2%, an inhibition of growth at 107.52 µg/mL [23] of 98.9% and an inhibition of growth at 107.52 µg/mL [24] of 89.9%. The inhibition of growth at 61.12 µg/mL [25] was 81.2%, the inhibition of growth at 43 µg/mL [26] was 83.4% and the inhibition of growth at 215.04 µg/mL [27] was 97.3%. For the same compound, the inhibition of growth at 43 µg/mL [28] was 45.3%, the inhibition of growth at 21.52 µg/mL [29] was 91.3% and the inhibition of growth at 21.52 µg/mL [30] was 63%. The inhibition of growth at 6.12 µg/mL [31] was 47.1%, the inhibition of growth at 61.12 µg/mL [32] was 98.7% and the inhibition of growth at 107.52 µg/mL [33] was 99.8%.
